In the library only some 1.7% were active in any assay of this set; here they are far more common.
LMPTP inh: LMPTP (human) inhibition; P24666; inhibition, % at 20 µM; recombinant LMPTP-A, OMFP fluorogenic substrate, fluorescence intensity; AID 651560; actives 0.22% (n = 360,000);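 active = compounds that cut the enzyme signal by at least half of the control window in the single-dose screen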;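 note: plate controls were DMSO wells with enzyme plus substrate for no effect and substrate without enzyme for full effect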
Target sequence (P24666 whole entry, looked up): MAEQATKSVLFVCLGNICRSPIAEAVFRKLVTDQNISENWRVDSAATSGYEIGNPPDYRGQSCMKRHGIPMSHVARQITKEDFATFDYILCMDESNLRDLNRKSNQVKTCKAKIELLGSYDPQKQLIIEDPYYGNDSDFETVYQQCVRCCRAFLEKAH
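Material: LMPTP-A; amount: 0.625 nM enzyme; doses: single 20 µM dose; times: reaction 50 min, room temperature, dark; technique: fluorescence intensity of OMFP turnover product; benchmarks: no-enzyme and uninhibited controls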
STEP block: blocks human striatal-enriched tyrosine phosphatase; recombinant STEP, OMFP fluorogenic substrate, fluorescence; inhibition, % at 20 µM; actives 0.25% (n = 360,000);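 active = inhibition at 20 µM, scaled per plate between control wells, above about 37%, limit read from the data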;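 note: 0% = DMSO with enzyme and substrate and 100% = substrate only without enzyme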
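material = STEP tyrosine phosphatase | reagent = fluorogenic phosphatase substrate OMFP at 25 µM final | doses = single compound dose of 20 µM, 1% DMSO final | schedule = 20 min reaction, room temperature, in the dark | measured by = fluorescence, 480/540 nm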
SUMO1-SIM PPI: modulators of human SUMO1-mediated protein-protein interactions. P63165. SUMO1 binding to a labelled peptide, TR-FRET, 1 h. inhibition, % at 20 µM. actives 0.33% (n = 360,000). AID 602429; in the data active = inhibition above about 37%
Target sequence (P63165 whole entry, looked up): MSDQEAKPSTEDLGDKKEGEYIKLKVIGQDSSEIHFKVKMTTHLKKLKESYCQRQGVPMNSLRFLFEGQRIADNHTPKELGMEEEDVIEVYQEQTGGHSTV
Scp1 inh: blocks human Scp-1 phosphatase activity | Recombinant Scp1, phosphopeptide, malachite green phosphate absorbance | inhibition, % at 20 µM | actives 0.88% (n = 340,000) | Q9GZU7 | AID 493091;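 active = inhibition above about 50% at 20 µM, limit read from the data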;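 note: plate controls were DMSO wells with enzyme for no effect and wells lacking enzyme for full effect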
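Material – SCP-1 phosphatase catalytic domain, residues 76-261 · Buffer or medium – Acidic Tris acetate buffer with magnesium and detergent · Also added – Phospho 17-mer peptide substrate · Compound – single 20 µM dose, 1% DMSO · Times – 45 min room-temperature reaction, 5 min colour, 30 min stabiliser · Technique – Phosphate-binding colour reagent, absorbance read at 630 nm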
DNMT1 inh: blocks human DNA methyltransferase DNMT1; P26358; DNMT1 molecular beacon, Hinp1I cleavage, fluorescence; inhibition (reported as % activation of signal), % at 10 µM; actives 0.83% (n = 360,000); in the data active = inhibition above about 50%
STEP inh conf: confirmation of human STEP phosphatase inhibitors; shares compounds with STEP block; recombinant STEP, OMFP fluorogenic substrate, fluorescence; inhibition, % at 20 µM; actives 32% (n = 520); call rule not given here;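 note: 0% = enzyme with substrate plus DMSO and 100% = substrate without enzyme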
An asterisk follows results filed as active; x = no result shown.

SMILES	LMPTP inh	STEP block	SUMO1-SIM PPI	Scp1 inh	DNMT1 inh	STEP inh conf
O=C(CSS(=O)(=O)O)N1CCN(C(=O)c2ccoc2)CC1	-1.1	77.3*	2.4	8.8	-0.6	14.4
Cc1ccc(Cn2c(SCC(=O)Nc3cc(C)on3)nc3ccccc3c2=O)cc1	0.3	40.7*	-1.3	-11.3	9.2	-5.2
O=C(N/N=C/c1ccco1)C1CC1	-0.4	-1.4	-2.1	3.0	-1.0	x
COc1ccc(CC(N)c2csc(Nc3ccc(S(C)(=O)=O)cc3)n2)cc1 (configuration not stated)	-2.1	-1.6	-2.6	x	-7.1	x
COc1cc2c(cc1NC(=O)c1cccc([N+](=O)[O-])c1)oc1ccccc12	65.9*	83.5*	-2.1	28.0	46.7	12.3
Cc1csc2ncc(C(=O)NCc3ccccn3)c(=O)n12	-0.4	98.3*	0.5	-6.0	3.6	9.9
NS(=O)(=O)c1ccc(N=C2C(=O)Nc3ccccc32)cc1	-0.6	-2.3	-28.5	-3.4	-0.8	x
COc1ccc(OC)c(-c2csc3nnc(SCC(=O)Nc4ccc(NC(C)=O)cc4)n23)c1	-0.1	1.9	4.0	0.2	-4.2	x
O=C(Nn1cnnc1)c1ccc(Br)s1	-1.1	118.2*	5.1	1.5	0.0	0.3
N#CCNC(=O)c1nn2c(C(F)(F)F)cc(-c3ccccc3)nc2c1Br	0.0	-0.3	-15.0	-9.1	-6.4	x
COCCN(C(=S)Nc1c(C)cc(C)cc1C)C(C)c1cccnc1 (configuration not stated)	1.1	50.4*	1.9	-7.3	-2.2	20.9*
CCOC(=O)c1c(-c2ccccc2)c[nH]c1C	1.3	-0.8	-3.9	-1.0	1.2	x
Cc1ccc2nc(Nc3ccc(F)cc3)c3nncn3c2c1	26.6	45.1*	10.1	-13.1	26.5	6.4
Cc1cc(C)c(NC(=O)Cn2nnc(C(=O)NCCc3ccccc3)c2N)c(C)c1	0.4	-2.2	8.0	-2.3	23.3	x

Screening data from PubChem BioAssay.
